# Most compounds without a hit are left out; they make up all but 0.44% or so of the library.
# PglD inh = PglD (C. jejuni) enzyme inhibition; purified PglD enzyme, DTNB colorimetric CoA detection; inhibition, % at 12.5 µM; hit rate 0.098% among 360,000; AID 602405; in the data active = inhibition above about 16%, passing the limit was not always enough
# FN deposit inh = fibronectin deposition inhibition | inhibition, % at 12.6 µM | AID 743247 | AH1F fibroblasts, Alexa488-fibronectin deposition fluorescence, overnight | hit rate 0.086% among 350,000;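 active = mean inhibition across replicates of 30% or more, regardless of how many single replicates reach that level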
#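 Assay system: AH1F fibroblasts assembling fluorescent fibronectin matrix; Amount: 10000 AH1F cells per well; Buffer or medium: DMEM, 2% serum; Probe or stimulus: Alexa488-fibronectin, 24 nM final in well; Doses: single compound dose, delivered by pin transfer; Incubation: 1 h adhesion, overnight exposure; Measured by: fluorescence 485/525 nm; Read-out: fibronectin deposition inhibition.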
# PDI turbidity = inhibitors of human protein disulfide isomerase; P07237; PDI insulin aggregation turbidity, A650, 90 min; inhibition, % at 10 µM; hit rate 0.052% among 350,000;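 active = mean inhibition across replicates of 30% or more, whatever share of single replicates reach that level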
# ERp5 inh = ERp5 (human) disulfide isomerase inhibition; ERp5 insulin aggregation, absorbance 650 nm, 90 min; inhibition, % at 9.99 µM; hit rate 0.05% among 350,000; Q15084;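 active = mean replicate inhibition above about 25%, with every replicate also reaching it, limit read from the data, passing the limit was not always enough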
# S100A4 MyoIIA = S100A4-myosin IIA interaction inhibition. P26447. S100A4/TAMRA-MyoIIA peptide fluorescence polarization. inhibition, % at 10.7 µM. hit rate 0.14% among 360,000;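 active = mean inhibition of at least 70% across replicates, with every replicate also reaching that level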
# Target sequence (P26447 whole entry, looked up): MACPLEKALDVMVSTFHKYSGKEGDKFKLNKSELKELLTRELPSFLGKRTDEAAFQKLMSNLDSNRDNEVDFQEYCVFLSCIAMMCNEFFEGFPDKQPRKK
#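 Test system: S100A4 monomer protein. Medium: HEPES buffer with Ca2+, pH 7.2. Reagent: fluorescent myosin IIA peptide, 5 nM. Compound dosing: single-point compound testing. Timing: 5 min between mix addition and reading. Benchmarks: DMSO neutral and TFP positive wells.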
# RAD54 branch = inhibitors of human RAD54 branch migration. Q92698. RAD54 Holliday junction branch migration, FAM/BHQ fluorescence. inhibition, % at 10.4 µM. hit rate 0.14% among 360,000;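 active = mean normalized replicate activity at least 40 and at least half of replicates scoring 40 or more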;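 note: inhibitors cause a drop in the FAM fluorescence signal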
# A number is an active result; 0 = inactive; - = not tested or not shown.
SMILES,PglD inh,FN deposit inh,PDI turbidity,ERp5 inh,S100A4 MyoIIA,RAD54 branch
COCC#Cc1cnc2c(c1)C(=O)N([C@@H](C)CO)C[C@@H](C)[C@@H](CN(C)C)O2,0,0,-,0,0,0
CC(=O)N(C)C[C@@H]1Oc2ncc(C#Cc3cccnc3)cc2C(=O)N([C@H](C)CO)C[C@H]1C,0,0,-,0,0,0
CCNC(=O)[C@H]1[C@H](CO)[C@H]2Cn3c(ccc(-c4ccc(F)cc4)c3=O)[C@@H]1N2C,0,-,-,0,138.0,0
CC(=O)N1CCCCN2[C@H](CO)[C@H](c3ccc(C#Cc4ccccc4F)cc3)[C@@H]2C1,0,-,-,0,96.5,0
O=C(C[C@@H]1CC[C@H]2[C@@H](COC[C@H](O)CN2C(=O)Nc2ccc(C(F)(F)F)cc2)O1)NCCc1ccncc1,0,0,-,0,0,0
C[C@@H]1CN(C)C(=O)c2cccnc2O[C@H]1CN(C)S(C)(=O)=O,-,0,-,-,-,-
COc1ccccc1CN1[C@@H](CO)[C@@H]2c3ccccc3N(C(=O)c3cccnc3)C[C@@H]21,0,0,-,0,0,0
C#CCOCCOCCOCCNc1nc(N2CCN(C(=O)[C@H](CCCCN)n3cc(CN)nn3)CC2)nc(N2CCN(C(=O)[C@H](CCCCN)n3cc([C@@H](N)[C@H](C)CC)nn3)CC2)n1,0,0,0,0,0,79.2
C[C@@H]1CN([C@@H](C)CO)S(=O)(=O)c2ccc(-c3ccccc3)cc2O[C@H]1CN(C)Cc1cccc(F)c1,0,0,-,0,143.0,0
CC1=C(C)C(=O)C(N2CCOCC2)=CC1=O,0,0,0,0,0,0
COC(=O)[C@]1(C)N[C@H](CN(C)S(=O)(=O)c2ccc(OC(F)(F)F)cc2)[C@@H]2C(=O)N(C)C(=O)[C@@H]21,0,0,0,34,0,0
COc1ccccc1-c1ccc2c(c1)O[C@H](CN(C)C(C)=O)[C@@H](C)CN([C@@H](C)CO)S2(=O)=O,0,0,-,0,122.8,0
C=CCNc1nc(Nc2ccc([N+](=O)[O-])cc2)nc(OCC)n1,-,0,0,0,0,-
Cn1cnc(S(=O)(=O)N[C@@H]2C=C[C@@H](CC(=O)NCC3CC3)O[C@H]2CO)c1,0,0,-,0,107.9,0
CCN(CC)c1ccc(/C=C/c2ccc3ccc(OC)cc3[n+]2CC)cc1,0,0,0,0,100.4,0
COc1ccc(-c2c(-c3ccccc3)c(C(=O)C(=O)NCCCN(C)C)n3ccc4cc(OC)c(OC)cc4c23)cc1OC,0,0,0,0,0,81.3
O=C(C[C@@H]1CC[C@@H]2[C@H](COC[C@@H](O)CN2Cc2ccc(F)cc2)O1)N1CCc2ccccc2C1,25,0,-,0,0,0
CNC[C@@H]1OCCCC[C@@H](C)Oc2ccc(NS(=O)(=O)c3cccs3)cc2C(=O)N([C@H](C)CO)C[C@H]1C,0,-,-,0,101,0
Cc1ccc(S(=O)(=O)N[C@H]2C=C[C@H](CC(=O)O)O[C@@H]2CO)cc1,0,-,-,0,121.6,0
O=C(/C=C/c1ccc(O)cc1)c1ccc(O)cc1O,0,0,41,0,0,0
COCCCNc1nc2cc(OC)c(OC)cc2c2nc(-c3ccccc3)nn12,0,0,0,0,0,0
